Values after ≈ are worked out from the molar mass of the structure shown.
Key:
[1] = test system: Mycobacterium tuberculosis; experiment: Antimycobacterial activity against Mycobacterium tuberculosis CNCTC My 331/88 after 14 days by microdilution method; format: functional; conditions: CNCTC My 331/88, 336 h
Outline: (§1)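 MIC determined by a dilution micromethod. Strains came from the Czech National Collection of Type Cultures, Prague. Compounds were added to the medium as DMSO solutions. Each inoculum was also plated in parallel on Löwenstein–Jensen medium to check its sterility and growth. The M. avium strain is identical with ATCC 25291 and resistant to INH.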

[2] = test system: Mycobacterium tuberculosis; experiment: Antimycobacterial activity against Mycobacterium tuberculosis CNCTC My 331/88 after 21 days by microdilution method; format: functional; conditions: CNCTC My 331/88, 504 h; outline: as §1
Mycobacterium avium [3] = experiment: Antimycobacterial activity against Mycobacterium avium CNCTC My 330/88 after 14 days by microdilution method; format: functional; conditions: CNCTC My 330/88, 336 h; outline: as §1
Mycobacterium avium [4] = experiment: Antimycobacterial activity against Mycobacterium avium CNCTC My 330/88 after 21 days by microdilution method; format: functional; conditions: CNCTC My 330/88, 504 h; outline: as §1
Mycobacterium kansasii [5] = experiment: Antimycobacterial activity against Mycobacterium kansasii CNCTC My 235/80 after 14 days by microdilution method; format: functional; conditions: CNCTC My 235/80, 336 h
Outline: (§2)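 Dilution micromethod for MIC; compounds added to medium as DMSO solutions. Each strain also inoculated onto Löwenstein–Jensen medium to control inoculum sterility and growth. Strain 6509/96 is a clinical isolate; CNCTC strains from the Czech national type culture collection.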

Mycobacterium kansasii [6] = experiment: Antimycobacterial activity against Mycobacterium kansasii CNCTC My 235/80 after 21 days by microdilution method; format: functional; conditions: CNCTC My 235/80, 504 h; outline: as §2
Mycobacterium kansasii [7] = experiment: Antimycobacterial activity against Mycobacterium kansasii 6509/96 after 14 days by microdilution method; format: functional; conditions: for MIC: 6509/96, 336 h; outline: as §2
Mycobacterium kansasii [8] = experiment: Antimycobacterial activity against Mycobacterium kansasii 6509/96 after 21 days by microdilution method; format: functional; conditions: 6509/96, 504 h; outline: as §2
HeLa = experiment: Cytotoxicity against human HeLa cells after 72 hrs by using methylene blue staining; format: functional, cell-based
Outline: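 HeLa cells in RPMI 1640 with supplements, preincubated 48 h without compound. Compound dilutions were then applied to subconfluent monolayers for 72 h at 37 °C, 5% CO2. Cells were glutaraldehyde-fixed, stained with 0.05% methylene blue, eluted with 0.33 N HCl and read at OD 660 nm. CC50 taken at 50% intersection versus negative control.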

K562 = experiment: Antiproliferative activity against human K562 cells after 72 hrs by celltiter-blue assay; format: functional, cell-based
Outline: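 K-562 grown in RPMI 1640 with ultraglutamine, gentamicin, 10% heat-inactivated FBS at 37 °C; about 10,000 cells/well. Compounds dissolved in DMSO and diluted in DMEM, incubated 72 h at 37 °C, 5% CO2. Viability read by CellTiter-Blue resazurin reduction. GI50 taken where the dose-response curve crosses 50% of untreated control.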

HUVEC = experiment: Antiproliferative activity against HUVEC after 72 hrs by using methylene blue staining; format: cell-based; conditions: human
Outline: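 HUVEC in culture medium with ultraglutamine, gentamicin, 10% heat-inactivated FBS, 37 °C. Harvested in log phase by trypsinization; about 10,000 cells/well. Compounds in DMSO, diluted in DMEM, incubated 72 h at 37 °C, 5% CO2. Cells then glutaraldehyde-fixed, stained with 0.05% methylene blue for 15 min, eluted with 0.33 N HCl, OD 660 nm. GI50 taken at 50% intersection versus untreated control.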

| SMILES | MIC [1] [µM] | MIC [2] [µM] | MIC (Mycobacterium avium [3]) [µM] | MIC (Mycobacterium avium [4]) [µM] | MIC (Mycobacterium kansasii [5]) [µM] | MIC (Mycobacterium kansasii [6]) [µM] | MIC (Mycobacterium kansasii [7]) [µM] | MIC (Mycobacterium kansasii [8]) [µM] | Activity (HeLa) | Activity (K562) | Activity (HUVEC) | Activity (Mycobacterium kansasii [7]) |
| --- | --- | --- | --- | --- | --- | --- | --- | --- | --- | --- | --- | --- |
| O=c1oc2ccc(Br)cc2c(=S)n1Cc1ccc(Cl)c(Cl)c1 | 2 (≈ 0.834 µg/mL) | 4 (≈ 1.67 µg/mL) | 8 (≈ 3.34 µg/mL) | 8 (≈ 3.34 µg/mL) | 16 (≈ 6.67 µg/mL) | 16 (≈ 6.67 µg/mL) | 16 (≈ 6.67 µg/mL) | 16 (≈ 6.67 µg/mL) | Toxic | Toxic | Toxic | – |
| S=c1oc2ccc(Br)cc2c(=S)n1Cc1ccccc1 | 1 (≈ 0.364 µg/mL) | 2 (≈ 0.729 µg/mL) | 8 (≈ 2.91 µg/mL) | 8 (≈ 2.91 µg/mL) | 8 (≈ 2.91 µg/mL) | 8 (≈ 2.91 µg/mL) | 4 (≈ 1.46 µg/mL) | 8 (≈ 2.91 µg/mL) | – | – | – | – |
| S=c1oc2ccc(Cl)cc2c(=S)n1Cc1ccc(Cl)c(Cl)c1 | 4 (≈ 1.55 µg/mL) | 8 (≈ 3.11 µg/mL) | 16 (≈ 6.22 µg/mL) | 32 (≈ 12.4 µg/mL) | 32 (≈ 12.4 µg/mL) | 32 (≈ 12.4 µg/mL) | 32 (≈ 12.4 µg/mL) | 32 (≈ 12.4 µg/mL) | – | – | – | – |
| O=c1oc2ccccc2c(=S)n1Cc1ccc(Cl)c(Cl)c1 | 1 (≈ 0.338 µg/mL) | 1 (≈ 0.338 µg/mL) | 1 (≈ 0.338 µg/mL) | 1 (≈ 0.338 µg/mL) | 2 (≈ 0.676 µg/mL) | 4 (≈ 1.35 µg/mL) | 2 (≈ 0.676 µg/mL) | 4 (≈ 1.35 µg/mL) | Toxic | Toxic | Toxic | – |
| O=c1oc2ccc(Cl)cc2c(=O)n1Cc1ccc(F)cc1 | 32 (≈ 9.78 µg/mL) | 32 (≈ 9.78 µg/mL) | 32 (≈ 9.78 µg/mL) | 32 (≈ 9.78 µg/mL) | 62.5 (≈ 19.1 µg/mL) | 62.5 (≈ 19.1 µg/mL) | – | 125 (≈ 38.2 µg/mL) | Toxic | Toxic | Toxic | Toxic |
| S=c1oc2ccc(Br)cc2c(=S)n1Cc1ccc(Cl)c(Cl)c1 | 4 (≈ 1.73 µg/mL) | 8 (≈ 3.47 µg/mL) | 16 (≈ 6.93 µg/mL) | 16 (≈ 6.93 µg/mL) | 16 (≈ 6.93 µg/mL) | 32 (≈ 13.9 µg/mL) | 16 (≈ 6.93 µg/mL) | 32 (≈ 13.9 µg/mL) | – | – | – | – |
| O=c1oc2ccc(Br)cc2c(=S)n1Cc1ccccc1 | 1 (≈ 0.348 µg/mL) | 2 (≈ 0.696 µg/mL) | 8 (≈ 2.79 µg/mL) | 8 (≈ 2.79 µg/mL) | 8 (≈ 2.79 µg/mL) | 8 (≈ 2.79 µg/mL) | 4 (≈ 1.39 µg/mL) | 8 (≈ 2.79 µg/mL) | Toxic | Toxic | Toxic | – |
| CO[C@H]1/C=C/O[C@@]2(C)Oc3c(C)c(O)c4c(O)c(c(/C=N/N5CCN(C)CC5)c(O)c4c3C2=O)NC(=O)/C(C)=C\C=C\[C@H](C)[C@H](O)[C@@H](C)[C@@H](O)[C@@H](C)[C@H](OC(C)=O)[C@@H]1C [RIFAMPIN] | 0.25 (≈ 0.206 µg/mL) | 0.5 (≈ 0.411 µg/mL) | 16 (≈ 13.2 µg/mL) | 65 (≈ 53.5 µg/mL) | 0.25 (≈ 0.206 µg/mL) | 0.25 (≈ 0.206 µg/mL) | 0.125 (≈ 0.103 µg/mL) | 0.25 (≈ 0.206 µg/mL) | – | – | – | – |
| O=c1oc2c(Cl)cc(Cl)cc2c(=S)n1Cc1ccc(Cl)c(Cl)c1 | 2 (≈ 0.814 µg/mL) | 2 (≈ 0.814 µg/mL) | 4 (≈ 1.63 µg/mL) | 4 (≈ 1.63 µg/mL) | 16 (≈ 6.51 µg/mL) | 16 (≈ 6.51 µg/mL) | 16 (≈ 6.51 µg/mL) | 16 (≈ 6.51 µg/mL) | Toxic | Toxic | Toxic | – |
| Cc1ccc2oc(=O)n(Cc3ccccc3)c(=S)c2c1 | 1 (≈ 0.283 µg/mL) | 1 (≈ 0.283 µg/mL) | 2 (≈ 0.567 µg/mL) | 2 (≈ 0.567 µg/mL) | 1 (≈ 0.283 µg/mL) | 2 (≈ 0.567 µg/mL) | 1 (≈ 0.283 µg/mL) | 2 (≈ 0.567 µg/mL) | Toxic | Toxic | Toxic | – |
| O=c1oc2ccccc2c(=S)n1Cc1ccccc1 | 1 (≈ 0.269 µg/mL) | 2 (≈ 0.539 µg/mL) | 8 (≈ 2.15 µg/mL) | 8 (≈ 2.15 µg/mL) | 4 (≈ 1.08 µg/mL) | 8 (≈ 2.15 µg/mL) | 4 (≈ 1.08 µg/mL) | 8 (≈ 2.15 µg/mL) | Toxic | Toxic | Toxic | – |

From ChEMBL document CHEMBL1177835, “A note to the biological activity of benzoxazine derivatives containing the thioxo group” (Eur J Med Chem, 2010)
